From ChEMBL document CHEMBL4145521, “Regioselective synthesis of 3,4-diaryl-5-unsubstituted isoxazoles, analogues of natural cytostatic combretastatin A4” (Eur J Med Chem, 2018)

How the values were obtained:
Type in all cases: functional
Paracentrotus lividus = assay: Antimitotic activity against Paracentrotus lividus embryo assessed as cleavage arrest measured at 5.5 hrs post fertilization by light microscopy
Outline: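 Sea urchin eggs were fertilized with diluted sperm and cultured at room temperature in filtered seawater with paddle agitation (60 rpm), at up to 2000 embryos/mL. The effective threshold concentration causing cleavage alteration, death before hatching or full mitotic arrest was scored in duplicate.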

NCI-H460 [1] = assay: Cytotoxicity against human NCI-H460 cells assessed as cell growth at 0.01 uM incubated for 48 hrs by sulforhodamine B assay relative to control; conditions: NCI-H460, 48 h, read-out: Activity
HCT-116 = assay: Cytotoxicity against human HCT116 cells assessed as cell growth at 0.01 uM incubated for 48 hrs by sulforhodamine B assay relative to control; conditions: HCT-116, 48 h, read-out: Activity
HT-29 = assay: Cytotoxicity against human HT-29 cells assessed as cell growth at 0.01 uM incubated for 48 hrs by sulforhodamine B assay relative to control; conditions: HT-29, 48 h, read-out: Activity
SNB-19 [2] = assay: Cytotoxicity against human SNB19 cells assessed as cell growth at 0.01 uM incubated for 48 hrs by sulforhodamine B assay relative to control; conditions: SNB-19, 48 h, read-out: Activity
786-0 [3] = assay: Cytotoxicity against human 786-0 cells assessed as cell growth at 0.01 uM incubated for 48 hrs by sulforhodamine B assay relative to control; conditions: 786-0, 48 h, read-out: Activity
RPMI-8226 [4] = assay: Cytotoxicity against human RPMI8226 cells assessed as cell growth at 0.1 uM incubated for 48 hrs by sulforhodamine B assay relative to control; conditions: RPMI-8226, 48 h, read-out: Activity
SR = assay: Cytotoxicity against human SR cells assessed as cell growth at 0.1 uM incubated for 48 hrs by sulforhodamine B assay relative to control; conditions: read-out: Activity
786-0 [5] = assay: Cytotoxicity against human 786-0 cells assessed as cell growth at 0.1 uM incubated for 48 hrs by sulforhodamine B assay relative to control; conditions: 786-0, 48 h, read-out: Activity
MDA-MB-231 = assay: Cytotoxicity against human MDA-MB-231 cells assessed as cell growth at 0.1 uM incubated for 48 hrs by sulforhodamine B assay relative to control; conditions: MDA-MB-231, 48 h, read-out: Activity
A549 [6] = assay: Cytotoxicity against human A549/ATCC cells assessed as cell growth at 1 uM incubated for 48 hrs by sulforhodamine B assay relative to control; conditions: A549, 48 h, read-out: Activity
COLO 205 = assay: Cytotoxicity against human COLO205 cells assessed as cell growth at 1 uM incubated for 48 hrs by sulforhodamine B assay relative to control; conditions: COLO 205, 48 h, read-out: Activity
HCT-15 = assay: Cytotoxicity against human HCT15 cells assessed as cell growth at 1 uM incubated for 48 hrs by sulforhodamine B assay relative to control; conditions: HCT-15, 48 h, read-out: Activity
UACC-62 [7] = assay: Cytotoxicity against human UACC62 cells assessed as cell growth at 1 uM incubated for 48 hrs by sulforhodamine B assay relative to control; conditions: UACC-62, 48 h, read-out: Activity
NCI-H522 = assay: Cytotoxicity against human NCI-H522 cells assessed as cell growth at 10 uM incubated for 48 hrs by sulforhodamine B assay relative to control; conditions: NCI-H522, 48 h, read-out: Activity
SK-MEL-5 = assay: Cytotoxicity against human SK-MEL-5 cells assessed as cell growth at 10 uM incubated for 48 hrs by sulforhodamine B assay relative to control; conditions: SK-MEL-5, 48 h, read-out: Activity
UO-31 = assay: Cytotoxicity against human UO31 cells assessed as cell growth at 10 uM incubated for 48 hrs by sulforhodamine B assay relative to control; conditions: UO-31, 48 h, read-out: Activity
DU-145 = assay: Cytotoxicity against human DU145 cells assessed as cell growth at 10 uM incubated for 48 hrs by sulforhodamine B assay relative to control; conditions: DU-145, 48 h, read-out: Activity
RPMI-8226 [8] = assay: Cytotoxicity against human RPMI8226 cells assessed as cell growth at 100 uM incubated for 48 hrs by sulforhodamine B assay relative to control; conditions: RPMI-8226, 48 h, read-out: Activity
A549 [9] = assay: Cytotoxicity against human A549/ATCC cells assessed as cell growth at 100 uM incubated for 48 hrs by sulforhodamine B assay relative to control; conditions: A549, 48 h, read-out: Activity
KM12 = assay: Cytotoxicity against human KM12 cells assessed as cell growth at 100 uM incubated for 48 hrs by sulforhodamine B assay relative to control; conditions: KM12, 48 h, read-out: Activity
OVCAR-5 = assay: Cytotoxicity against human OVCAR5 cells assessed as cell growth at 100 uM incubated for 48 hrs by sulforhodamine B assay relative to control; conditions: OVCAR-5, 48 h, read-out: Activity
CAKI-1 = assay: Cytotoxicity against human Caki1 cells assessed as cell growth at 100 uM incubated for 48 hrs by sulforhodamine B assay relative to control; conditions: CAKI-1, 48 h, read-out: Activity
PC-3 = assay: Cytotoxicity against human PC3 cells assessed as cell growth at 100 uM incubated for 48 hrs by sulforhodamine B assay relative to control; conditions: PC-3, 48 h, read-out: Activity
EKVX = assay: Cytotoxicity against human EKVX cells incubated for 48 hrs by sulforhodamine B assay
NCI-H460 [10] = assay: Cytotoxicity against human NCI-H460 cells incubated for 48 hrs by sulforhodamine B assay; conditions: NCI-H460, 48 h
SNB-19 [11] = assay: Cytotoxicity against human SNB19 cells incubated for 48 hrs by sulforhodamine B assay; conditions: SNB-19, 48 h
Malme-3M = assay: Cytotoxicity against human MALME-3M cells incubated for 48 hrs by sulforhodamine B assay
UACC-62 [12] = assay: Cytotoxicity against human UACC62 cells incubated for 48 hrs by sulforhodamine B assay; conditions: UACC-62, 48 h
OVCAR-4 = assay: Cytotoxicity against human OVCAR4 cells incubated for 48 hrs by sulforhodamine B assay; conditions: OVCAR-4, 48 h
[13] = read-out: LC50 (the source's name)
[14] = read-out: pLC50 (the source's name) (converted)

COc1ccc(-c2nocc2-c2cc(OC)c(OC)c(OC)c2)cc1
EC (Paracentrotus lividus): 0.1 µM | growth at 0.01 µM (NCI-H460 [1]): 105% | growth at 0.01 µM (HCT-116): 92% | growth at 0.01 µM (HT-29): 98% | growth at 0.01 µM (SNB-19 [2]): 98% | growth at 0.01 µM (786-0 [3]): 85% | growth at 0.1 µM (RPMI-8226 [4]): 82% | growth at 0.1 µM (SR): 42% | growth at 0.1 µM (786-0 [5]): 54% | growth at 0.1 µM (MDA-MB-231): 72% | growth at 1 µM (A549 [6]): 28% | growth at 1 µM (COLO 205): 11% | growth at 1 µM (HCT-15): 23% | growth at 1 µM (UACC-62 [7]): 27% | growth at 10 µM (NCI-H522): -6% | growth at 10 µM (SK-MEL-5): -11% | growth at 10 µM (UO-31): 23% | growth at 10 µM (DU-145): 11% | growth at 100 µM (RPMI-8226 [8]): -17% | growth at 100 µM (A549 [9]): 6% | growth at 100 µM (KM12): -45% | growth at 100 µM (OVCAR-5): 21% | growth at 100 µM (CAKI-1): 14% | growth at 100 µM (PC-3): -13% | GI50 (EKVX; read-out: GI50): 0.096 µM | CC50 (EKVX; [13]): > 100 µM | TGI (EKVX; read-out: TGI): > 100 µM | GI50 (EKVX; read-out: pGI50 (converted)): 0.0955 µM | CC50 (EKVX; [14]): > 100 µM | TGI (EKVX; read-out: pTGI): > 100 µM | GI50 (NCI-H460 [10]; read-out: GI50): 0.0536 µM | CC50 (NCI-H460 [10]; [13]): > 100 µM | TGI (NCI-H460 [10]; read-out: TGI): 12.7 µM | GI50 (NCI-H460 [10]; read-out: pGI50 (converted)): 0.0537 µM | CC50 (NCI-H460 [10]; [14]): > 100 µM | TGI (NCI-H460 [10]; read-out: pTGI (converted)): 12.6 µM | GI50 (SNB-19 [11]; read-out: GI50): 0.373 µM | CC50 (SNB-19 [11]; [13]): > 100 µM | TGI (SNB-19 [11]; read-out: TGI): > 100 µM | GI50 (SNB-19 [11]; read-out: pGI50 (converted)): 0.372 µM | CC50 (SNB-19 [11]; [14]): > 100 µM | TGI (SNB-19 [11]; read-out: pTGI): > 100 µM | LC50 (concentration killing 50% of cells) (Malme-3M; read-out: LC50): > 100 µM | TGI (Malme-3M; read-out: TGI): 45.5 µM | LC50 (concentration killing 50% of cells) (Malme-3M; read-out: pLC50 (converted)): > 100 µM | TGI (Malme-3M; read-out: pTGI (converted)): 45.7 µM | GI50 (UACC-62 [12]; read-out: GI50): 0.0557 µM | LC50 (concentration killing 50% of cells) (UACC-62 [12]; read-out: LC50): > 100 µM | TGI (UACC-62 [12]; read-out: TGI): 12.9 µM | GI50 (UACC-62 [12]; read-out: pGI50 (converted)): 0.0562 µM | LC50 (concentration killing 50% of cells) (UACC-62 [12]; read-out: pLC50 (converted)): > 100 µM | TGI (UACC-62 [12]; read-out: pTGI (converted)): 12.9 µM | GI50 (OVCAR-4; read-out: GI50): 0.926 µM | LC50 (OVCAR-4; read-out: LC50): > 100 µM | TGI (OVCAR-4; read-out: TGI): > 100 µM | GI50 (OVCAR-4; read-out: pGI50 (converted)): 0.933 µM | LC50 (OVCAR-4; read-out: pLC50 (converted)): > 100 µM | TGI (OVCAR-4; read-out: pTGI): > 100 µM
